One series relates to HepG2. Briefly: Cytotoxicity against human HepG2 cells assessed as reduction in cell viability at 5 uM after 24 hrs by MTT assay. In kind it is cell-based. The note with it: hepg2, 24 h. In short, it runs like this: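 MTT viability in HepG2 cells (5×10^3/well) after 24 h exposure to compound at 5 μM. Formazan dissolved in DMSO and absorbance read at 570 nm. Mean ± SD of three independent experiments.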

In series [1] the target is T1, Nuclear factor erythroid 2-related factor 2 (Homo sapiens) (UniProt Q16236).
T1 sequence (whole entry): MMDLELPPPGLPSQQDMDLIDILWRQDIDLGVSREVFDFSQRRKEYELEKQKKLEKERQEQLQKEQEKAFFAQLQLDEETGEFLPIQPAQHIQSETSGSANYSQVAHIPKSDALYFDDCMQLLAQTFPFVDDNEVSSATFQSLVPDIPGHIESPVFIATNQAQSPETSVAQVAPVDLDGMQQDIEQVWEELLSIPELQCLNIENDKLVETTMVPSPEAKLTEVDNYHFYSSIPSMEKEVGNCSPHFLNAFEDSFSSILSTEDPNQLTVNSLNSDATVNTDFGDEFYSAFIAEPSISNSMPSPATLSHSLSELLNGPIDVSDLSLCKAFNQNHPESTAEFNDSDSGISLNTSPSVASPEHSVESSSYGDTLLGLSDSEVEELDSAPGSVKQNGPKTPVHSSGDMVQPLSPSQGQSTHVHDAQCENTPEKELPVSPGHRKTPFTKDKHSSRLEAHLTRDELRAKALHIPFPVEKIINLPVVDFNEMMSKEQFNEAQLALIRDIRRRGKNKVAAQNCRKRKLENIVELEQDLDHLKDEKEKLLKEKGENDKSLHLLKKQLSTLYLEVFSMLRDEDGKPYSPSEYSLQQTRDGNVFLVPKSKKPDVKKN
Briefly: Activation of Nrf2 in human HepG2 cells assessed as cytoprotection against t-BHP-induced oxidative cell death at 5 uM incubated for 24 hrs followed by compound removal with subsequent incubation with 900 uM of t-BHP for 6 hrs by MTT assay. It is filed as cell-based. Summed up: (§1)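 HepG2 cells (5×10^3/well) seeded and grown 24 h in 1640 medium with 10% FBS at 37 °C and 5% CO2. Compound is added for 24 h, then removed, and cells are challenged with 900 μM t-BHP for 6 h at 37 °C. MTT (0.5 mg/mL) is added for 4 h, formazan dissolved in DMSO, and absorbance read at 570 nm. Where used, inhibitors are added 1 h before compound. Mean ± SD of three independent experiments.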
(Tetrazolium assays rely on reduction of a dye to a coloured formazan, in cell work by metabolically active cells.)

Series [2] is described as follows: Stability of the compound in PBS at 40 uM at pH 7.4 at 25 degC measured for 30 mins by UV-Vis spectrophotometric analysis. It is filed as physicochemical. The note with it: buffer, pH 7.4, 0.5 h. In short, it runs like this: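 Compound at 40 μM in PBS (pH 7.4) at 25 °C. UV-visible absorption spectra recorded every 2 min for 30 min against blanks of solution plus DMSO.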

For series [3], the target named is T1, Nuclear factor erythroid 2-related factor 2 (Homo sapiens). Briefly: Activation of Nrf2 in human HepG2 cells assessed as increase in HO-1 expression level after 3 hrs by Western blot analysis. It is filed as cell-based. Summed up: (§2)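 HepG2 cells (2×10^6/well) treated at the indicated concentrations and times. Whole-cell lysates, or nuclear and cytoplasmic fractions, are prepared and quantified by BCA. Samples are run at 40 μg/lane on 12% SDS-PAGE, transferred to nitrocellulose, probed with specific antibodies and HRP secondary (1/5000), and detected by ECL. Where used, LY294002 (15 μM), SP600125 (25 μM) or DTT (400 μM) is added 1 h before compound.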

For series [4] the target is unchanged. Briefly: Activation of Nrf2 in human HepG2 cells assessed as increase in GCLM expression level after 3 hrs by Western blot analysis. It is filed as cell-based. In short, it runs like this: as §2
(In general: A western blot detects proteins with antibodies after separation by electrophoresis.)

For series [5] the target is unchanged. In words: Activation of Nrf2 in human HepG2 cells assessed as increase in Nrf2 expression level after 3 hrs by Western blot analysis. It is filed as cell-based. In short, it runs like this: as §2
The target is the same in series [6]. In words: Activation of Nrf2 in human HepG2 cells assessed as increase in GCLC expression level after 3 hrs by Western blot analysis. It is filed as cell-based. Summed up: as §2
Series [7] has the same target. Briefly: Activation of Nrf2 in human HepG2 cells assessed as increase in GCLC expression level at 20 uM by Western blot analysis. It is filed as cell-based. Summed up: as §2
Series [8] has the same target. In words: Activation of Nrf2 in human HepG2 cells assessed as increase in Nrf2 expression level at 20 uM by Western blot analysis. In kind it is cell-based. In short, it runs like this:
as §2

The target is the same in series [9]. Briefly: Activation of Nrf2 in human HepG2 cells assessed as increase in HO-1 expression level at 20 uM by Western blot analysis. It is filed as cell-based. Summed up:
as §2

For series [10] the target is unchanged. Briefly: Activation of Nrf2 in human HepG2 cells assessed as cytoprotective activity against t-BHP-induced oxidative cell death at 20 uM incubated for 24 hrs followed by compound removal with subsequent incubation with 900 uM of t-BHP for 6 hrs by MTT assay. In kind it is cell-based. In short, it runs like this:
as §1

For series [11] the target is unchanged. In words: Activation of Nrf2 in human HepG2 cells assessed as increase in GCLM expression level at 20 uM by Western blot analysis. It is filed as cell-based. In short, it runs like this: as §2

Calls of active or inactive are those of the source. The calls are words filed in the database; no cut-off is given here.

Turning to `COc1cccc(OC)c1/C=C/C(=O)C(C)(C)C(=O)/C=C/c1c(OC)cccc1OC`, the Activity entry in the series with HepG2 is “Non-Toxic”. Besides, in series [1], the outcome was Active.

Regarding `COc1cc(/C=C/C(=O)CC(=O)/C=C/c2ccc(O)c(OC)c2)ccc1O` [CURCUMIN], the Stability result in series [2] was “Unstable”. Moreover, the Activity result in the series with HepG2 is recorded as “Non-Toxic”. Also, in [1], the result was Active.

For `COc1cc(/C=C/C(=O)C(C)(C)C(=O)/C=C/c2cc(OC)c(OC)c(OC)c2)cc(OC)c1OC`, in the series with HepG2, the Activity entry is “Non-Toxic”. Further, the result in series [1] was Active.

`COc1cc(/C=C/C(=O)C(C)(C)C(=O)/C=C/c2ccc(O)c(OC)c2)ccc1O`: the Stability entry in series [2] is recorded as “Stable”. In addition, the Activity entry with HepG2 is “Non-Toxic”. Further, in series [1], the outcome was Active.

As for `CC(C)(C(=O)/C=C/c1ccccc1)C(=O)/C=C/c1ccccc1`, the outcome in series [3], in series [4], in [5] and in [6] was inactive. For the same molecule, the Stability entry in series [2] is given as “Unstable”. Moreover, the Activity entry in the series with HepG2 is “Non-Toxic”. In addition, the outcome in series [1] was Active.

With `CC(C)(C)c1cc(O)ccc1O`, the result in series [7], in series [8], in [9], in series [10] and in series [11] was Active.

For the molecule `CC(C)(C(=O)CCc1ccc(O)c(O)c1)C(=O)CCc1ccc(O)c(O)c1`, the outcome in series [3], in series [4], in series [5] and in series [6] was inactive. In the series on HepG2, the Activity entry was “Non-Toxic”. In series [1], the outcome was Active.

`CC(C)(C(=O)/C=C/c1ccccc1O)C(=O)/C=C/c1ccccc1O`: the Activity entry in the series on HepG2 is recorded as “Non-Toxic”. Also, the result in [1] was Active.

Take `CC(C)(C(=O)/C=C/c1ccccc1C(F)(F)F)C(=O)/C=C/c1ccccc1C(F)(F)F`: the Activity entry with HepG2 is given as “Non-Toxic”. Moreover, the outcome in series [1] was Active.

Regarding `COc1ccccc1/C=C/C(=O)C(C)(C)C(=O)/C=C/c1ccccc1OC`, in the series with HepG2, the Activity result was “Non-Toxic”. Also, the outcome in series [1] was Active.

In the case of `COc1ccc(/C=C/C(=O)C(C)(C)C(=O)/C=C/c2ccc(OC)c(OC)c2)cc1OC`, in series [2], the Stability entry was “Unstable”. For the same molecule, the Activity entry in the series on HepG2 is “Non-Toxic”. Also, the result in [1] was Active.

`COc1cccc(/C=C/C(=O)C(C)(C)C(=O)/C=C/c2cccc(OC)c2)c1`: in the series on HepG2, the Activity result is listed as “Non-Toxic”. Also, in series [1], the outcome was Active.

The values above are taken from ChEMBL document CHEMBL4020714, “Design, synthesis, and evaluation of curcumin derivatives as Nrf2 activators and cytoprotectors against oxidative death” (Eur J Med Chem, 2017).
